Most compounds without a hit are left out; they make up all but 3.9% or so of the library.
M1 PAM = positive allosteric modulators of human M1 muscarinic receptor; AID 588819; activation, % at 3 µM; hit rate 0.088% among 360,000; P11229; CHO-K1 hM1, Fluo-8 calcium fluorescence, ACh EC20; 0% = ACh EC20, 100% = maximal ACh; in the data active = activation above about 19%, passing the limit was not always enough
CHRM1 antagonist = antagonists of human M1 muscarinic receptor; hit rate 1.3% among 360,000; AID 588852; P11229; CHO-K1 hM1, Fluo-8 calcium fluorescence, ACh EC80 antagonist; inhibition, % at 3 µM;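 active = percent inhibition above its own plate's cutoff, namely the mean of that plate's compound wells plus 3 SD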;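 note: peak over basal fluorescence ratio during 140 s after agonist addition; 0% = ACh EC80 plus DMSO and 100% = DMSO alone without agonist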
TAAR1 agonist = human TAAR1 agonism. Q96RJ0. CHO RD-HGA16 TAAR1, Fluo-8 calcium fluorescence; vehicle wells 0%, saturating PEA agonist 100%. activation, % at 3 µM. hit rate 0.99% among 360,000. AID 624467;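 active = activation above the mean activation of all test compounds in the run plus 3 SD, cut at about 38% in these data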
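System: CHO-derived RD-HGA16 cells with stable Gα16 and human TAAR1 / Times: 17-24 h plating, Fluo-8 75 min 37 °C, 30 min RT / Technique: calcium-sensitive Fluo-8 signal, excitation 470-495, emission 515-575 nm / Measure: % activation relative to PEA EC100 response / Benchmarks: DMSO and PEA EC100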
m5-HT2A agonist = mouse HTR2A agonism via beta-arrestin recruitment; P35363; CHO-K1 mHTR2A beta-arrestin complementation, luminescence; percent of 30 µM serotonin response; activation, % at 7.6 µM; hit rate 0.66% among 360,000; AID 624169;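 active = activation above a run cutoff, the mean activation of all tested compounds plus 3 SD, cut at about 14% in these data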;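 note: 0% = plate median of compound wells and 100% = 30 µM serotonin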
Target sequence (P35363 whole entry, looked up): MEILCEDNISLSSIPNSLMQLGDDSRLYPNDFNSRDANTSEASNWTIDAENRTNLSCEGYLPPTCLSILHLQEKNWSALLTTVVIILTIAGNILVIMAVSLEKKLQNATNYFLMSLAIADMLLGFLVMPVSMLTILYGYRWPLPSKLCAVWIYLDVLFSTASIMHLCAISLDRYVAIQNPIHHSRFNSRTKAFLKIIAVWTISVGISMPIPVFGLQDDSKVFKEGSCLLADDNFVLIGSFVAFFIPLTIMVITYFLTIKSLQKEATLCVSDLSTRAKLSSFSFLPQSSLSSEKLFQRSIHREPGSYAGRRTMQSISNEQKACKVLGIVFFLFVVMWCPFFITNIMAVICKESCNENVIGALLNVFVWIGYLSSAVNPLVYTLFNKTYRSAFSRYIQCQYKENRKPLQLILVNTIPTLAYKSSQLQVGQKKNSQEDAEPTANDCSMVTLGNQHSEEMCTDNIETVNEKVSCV
M1 ag = agonists of human M1 muscarinic receptor | hit rate 0.33% among 360,000 | activation, % at 3 µM | CHO-K1 hM1, Fluo-8 calcium fluorescence, agonist mode; 0% DMSO, 100% acetylcholine EC100;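 active = activation above the run's mean compound activation plus 3 SD, cut at about 16% in these data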;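 note: peak over basal fluorescence ratio within a 140 s kinetic read after compound addition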
TAAR1 antag = antagonists of human TAAR1 | CHO RD-HGA16 TAAR1, Fluo-8 calcium fluorescence, antagonist | hit rate 1.5% among 360,000 | inhibition, % at 3 µM | Q96RJ0;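 active = inhibition above a per-plate cutoff, the mean inhibition of test compounds on that plate plus 3 SD, cut at about 49% in these data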;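 note: 0% = DMSO plus EC80 beta-PEA response and 100% = DMSO alone without agonist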
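Test system: CHO RD-HGA16 cells bearing hTAAR1 | Reagent: β-PEA, EC80 | Compound dosing: 3 µM, single point | Schedule: Dye loading 75 min at 37 °C, then 30 min room temperature | Signal: Calcium fluorescence with Fluo-8 | Evaluation: Percent inhibition of PEA-evoked calcium signal, max/basal emission ratio | Control set: DMSO-only wells and EC80 β-PEA-stimulated wells | Repeats: Singlicate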
OPRM1 ag = OPRM1 agonism in mouse HTR2A counterscreen; shares compounds with m5-HT2A agonist; activation, % at 9.3 µM; U2OS OPRM1 beta-arrestin PathHunter, luminescence; DMSO 0%, DAMGO 9.3 µM 100%; hit rate 5.3% among 2,300; AID 624380;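 active = mean activation above the mean of DMSO-only wells plus 3 SD, cut at about 0.5% in these data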
m5-HT2A ag conf = mouse HTR2A agonism confirmed. CHO-K1 PathHunter beta-arrestin recruitment, luminescence; DMSO 0%, 30 µM serotonin 100%. hit rate 19% among 2,300. shares compounds with m5-HT2A agonist. activation, % at 7.6 µM;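 active = mean activation across triplicates above the hit threshold derived in the original primary screen, cut at about 15% in these data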
Active calls of the source: *; . = no result given.

SMILES | M1 PAM | CHRM1 antagonist | TAAR1 agonist | m5-HT2A agonist | M1 ag | TAAR1 antag | OPRM1 ag | m5-HT2A ag conf
CCC(C)(C)n1nnnc1C(c1ccc(O)c(OC)c1)N1CCN(c2nc3ccccc3s2)CC1 (stereo unspecified) | -2.5 | 3.7 | 12.5 | 23.7* | -4.2 | 7.3 | -0.6 | 7.1
Cc1ccc(NC(=S)NCc2ccc3c(c2)OCO3)cc1 | 0.8 | -9.0 | 6.1 | -1.3 | -6.0 | -9.8 | . | .
Cn1c(N)c(C(=O)Nc2c(Cl)cccc2Cl)sc1=S | 5.7 | -6.3 | 2.6 | 20.4* | -4.2 | -14.2 | 0.0 | 1.0
Cc1cc(/C=N/n2cnnc2)c(C)n1-c1ccc(OCc2ccc(Cl)cc2Cl)cc1 | -14.6 | 37.4 | . | 2.6 | -0.9 | . | . | .
CC1(C2CC2)NC(=O)N(CC(=O)Nc2ccc(F)cc2F)C1=O (stereo unspecified) | 0.6 | 2.9 | -0.8 | 5.2 | -0.4 | 10.5 | . | .
CCCn1c(N)c(Sc2ccc(Cl)cc2)c(=O)n(CCC)c1=O | 8.1 | -2.4 | 4.0 | 22.5* | -2.5 | -8.1 | -0.7 | 6.4
COc1ccc(NC(=O)C2CCN(c3nc(-c4ccc(OC)cc4)no3)CC2)cc1 | -12.4 | 17.9 | 2.8 | 17.1* | -4.2 | -4.2 | 0.2 | 0.0
Cc1oc(-c2ccccc2F)nc1CS(=O)(=O)CC(=O)NC1CCCC(C)C1C (stereo unspecified) | 9.5 | -13.1 | -1.5 | 2.4 | -1.0 | -4.1 | . | .
